Reference: ChEMBL document CHEMBL1136765, “1,3-dioxolane-based ligands as a novel class of alpha1-adrenoceptor antagonists” (J Med Chem, 2003)

Tests used:
[1] = Selectivity given as ratio of pKb value against Alpha-1D receptor to pKb value against Alpha-1B receptor in rat; assay type: functional
[2] = biological target: T1, Alpha-1A adrenergic receptor (Homo sapiens, UniProt P35348); experiment: Affinity constant towards human recombinant Alpha-1A adrenergic receptor using [3H]prazosin (from CHO cells) as radioligand by radioligand binding assay; assay type: cell-based
T1 sequence (P35348 whole entry): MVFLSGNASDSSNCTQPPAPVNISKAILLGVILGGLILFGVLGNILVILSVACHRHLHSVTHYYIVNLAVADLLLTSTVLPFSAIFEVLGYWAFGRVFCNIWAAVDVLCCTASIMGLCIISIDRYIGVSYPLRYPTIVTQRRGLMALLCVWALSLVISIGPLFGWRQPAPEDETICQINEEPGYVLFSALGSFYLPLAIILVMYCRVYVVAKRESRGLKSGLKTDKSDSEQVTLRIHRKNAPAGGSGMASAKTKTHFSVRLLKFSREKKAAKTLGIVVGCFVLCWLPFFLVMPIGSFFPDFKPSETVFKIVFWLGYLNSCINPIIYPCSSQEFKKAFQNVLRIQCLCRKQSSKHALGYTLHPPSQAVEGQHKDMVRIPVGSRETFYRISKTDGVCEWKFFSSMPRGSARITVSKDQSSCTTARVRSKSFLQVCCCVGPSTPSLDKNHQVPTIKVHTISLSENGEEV

[3] = biological target: Adrenergic receptors; alpha-1 A & B (Homo sapiens) (UniProt P35348+P35368); experiment: Selectivity over alpha-1a/alpha-1b; assay type: protein assay
[4] = biological target: T2, Alpha-1A adrenergic receptor (Rattus norvegicus) (UniProt P43140); experiment: Inhibition of (-)-noradrenaline-induced contraction of rat prostatic vas deferens (alpha1A receptor); assay type: functional
T2 sequence (whole entry): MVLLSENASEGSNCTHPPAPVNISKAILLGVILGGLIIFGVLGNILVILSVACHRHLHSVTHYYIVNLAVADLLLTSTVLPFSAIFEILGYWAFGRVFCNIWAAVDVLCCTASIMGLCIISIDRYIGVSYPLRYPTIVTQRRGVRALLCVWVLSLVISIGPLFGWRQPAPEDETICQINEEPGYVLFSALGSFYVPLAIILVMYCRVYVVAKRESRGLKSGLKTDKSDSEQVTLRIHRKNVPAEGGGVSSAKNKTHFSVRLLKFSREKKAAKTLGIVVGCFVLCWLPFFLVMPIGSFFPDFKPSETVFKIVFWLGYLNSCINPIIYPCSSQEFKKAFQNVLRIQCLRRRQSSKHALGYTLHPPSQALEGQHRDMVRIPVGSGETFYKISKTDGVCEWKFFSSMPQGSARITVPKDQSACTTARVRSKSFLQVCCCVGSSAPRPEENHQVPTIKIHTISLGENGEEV
Outline: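 Rat prostatic vas deferens portion equilibrated 60 min, washed every 15 min, primed twice with 10 µM noradrenaline, re-equilibrated 60 min; control noradrenaline concentration-response curve, then antagonist 30 min before repeat curve.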

[5] = Selectivity over human alpha-1d/alpha-1b receptor
[6] = biological target: Alpha adrenergic receptor 1A and 1B (Rattus norvegicus) (UniProt P15823+P43140); experiment: Selectivity given as ratio of pKb value against alpha1A receptor to pKb value against alpha-1B receptor in rat; assay type: functional
Sequence of Alpha adrenergic receptor 1A and 1B (Rattus norvegicus) (P15823 whole entry, looked up, one chain of several): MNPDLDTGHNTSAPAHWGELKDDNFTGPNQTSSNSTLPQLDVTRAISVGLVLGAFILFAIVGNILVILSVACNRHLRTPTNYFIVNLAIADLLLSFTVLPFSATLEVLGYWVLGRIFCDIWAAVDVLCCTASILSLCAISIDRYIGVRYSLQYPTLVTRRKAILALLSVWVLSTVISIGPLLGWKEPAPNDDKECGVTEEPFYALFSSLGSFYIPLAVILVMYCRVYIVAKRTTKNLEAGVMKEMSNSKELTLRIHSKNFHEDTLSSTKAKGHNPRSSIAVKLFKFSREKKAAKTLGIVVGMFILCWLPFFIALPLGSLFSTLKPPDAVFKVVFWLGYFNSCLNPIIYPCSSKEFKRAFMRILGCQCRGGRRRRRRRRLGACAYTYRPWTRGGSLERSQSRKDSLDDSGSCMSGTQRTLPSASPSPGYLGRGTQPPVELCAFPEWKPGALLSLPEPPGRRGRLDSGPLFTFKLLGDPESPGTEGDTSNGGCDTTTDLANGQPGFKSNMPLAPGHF

[7] = biological target: T3, Alpha-1B adrenergic receptor (Homo sapiens, UniProt P35368); experiment: Affinity constant towards human recombinant Alpha-1B adrenergic receptor using [3H]prazosin (from CHO cells) as radioligand by radioligand binding assay; assay type: cell-based
T3 sequence (P35368 whole entry): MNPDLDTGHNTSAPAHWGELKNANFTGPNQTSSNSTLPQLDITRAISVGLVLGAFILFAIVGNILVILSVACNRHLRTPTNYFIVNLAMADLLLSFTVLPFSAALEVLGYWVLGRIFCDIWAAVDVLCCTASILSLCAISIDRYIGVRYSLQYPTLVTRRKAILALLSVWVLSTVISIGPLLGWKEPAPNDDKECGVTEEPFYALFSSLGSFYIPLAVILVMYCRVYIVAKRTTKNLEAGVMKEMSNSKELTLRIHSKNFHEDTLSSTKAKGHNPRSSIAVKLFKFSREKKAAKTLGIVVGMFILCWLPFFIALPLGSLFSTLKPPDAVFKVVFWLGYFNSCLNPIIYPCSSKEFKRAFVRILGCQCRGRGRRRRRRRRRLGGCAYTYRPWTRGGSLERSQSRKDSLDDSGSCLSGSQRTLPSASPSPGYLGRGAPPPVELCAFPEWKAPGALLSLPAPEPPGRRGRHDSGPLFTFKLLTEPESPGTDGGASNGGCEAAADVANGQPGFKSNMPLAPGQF
Outline: (§1)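 Membranes of CHO cells stably expressing each cloned human α1 subtype (30 µg protein) incubated with 0.1-0.4 nM [3H]prazosin in 50 mM Tris-HCl pH 7.4, 30 min at 25 °C, with competitor. Nonspecific binding with 10 µM phentolamine. Stopped by ice-cold buffer and filtration on PEI-pretreated filters. IC50 by curve fitting, Ki via Cheng-Prusoff. Mean of two to three experiments in triplicate.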

[8] = biological target: Alpha adrenergic receptor (1a and 1d) (Homo sapiens) (UniProt P35348+P25100); experiment: Selectivity over human alpha-1d/alpha-1a receptor; assay type: protein assay
[9] = biological target: Alpha adrenergic receptor 1A and 1D (Rattus norvegicus) (UniProt P23944+P43140); experiment: Selectivity given as ratio of pKb value against Alpha-1D receptor to pKb value against alpha1A receptor in rat; assay type: functional
Sequence of Alpha adrenergic receptor 1A and 1D (Rattus norvegicus) (P23944 whole entry, looked up, one chain of several): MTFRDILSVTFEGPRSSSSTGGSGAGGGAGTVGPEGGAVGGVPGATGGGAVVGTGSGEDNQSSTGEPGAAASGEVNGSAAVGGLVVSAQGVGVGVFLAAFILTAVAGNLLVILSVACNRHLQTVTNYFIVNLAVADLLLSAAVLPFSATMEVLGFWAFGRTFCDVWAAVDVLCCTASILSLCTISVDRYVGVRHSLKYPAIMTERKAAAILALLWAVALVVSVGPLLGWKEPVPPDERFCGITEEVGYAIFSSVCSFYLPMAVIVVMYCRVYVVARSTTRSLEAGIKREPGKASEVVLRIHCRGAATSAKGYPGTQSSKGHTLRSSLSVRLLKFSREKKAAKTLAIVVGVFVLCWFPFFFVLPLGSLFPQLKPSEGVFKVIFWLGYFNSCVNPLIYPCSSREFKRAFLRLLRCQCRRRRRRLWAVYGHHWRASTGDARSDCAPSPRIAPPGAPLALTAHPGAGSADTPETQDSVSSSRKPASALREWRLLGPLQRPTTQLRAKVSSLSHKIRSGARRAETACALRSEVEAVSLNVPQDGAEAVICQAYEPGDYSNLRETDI

[10] = biological target: T4, Alpha-1D adrenergic receptor (Homo sapiens, UniProt P25100); experiment: Affinity constant towards human recombinant Alpha-1D adrenergic receptor using [3H]prazosin (from CHO cells) as radioligand by radioligand binding assay; assay type: cell-based; outline: as §1
T4 sequence (P25100 whole entry): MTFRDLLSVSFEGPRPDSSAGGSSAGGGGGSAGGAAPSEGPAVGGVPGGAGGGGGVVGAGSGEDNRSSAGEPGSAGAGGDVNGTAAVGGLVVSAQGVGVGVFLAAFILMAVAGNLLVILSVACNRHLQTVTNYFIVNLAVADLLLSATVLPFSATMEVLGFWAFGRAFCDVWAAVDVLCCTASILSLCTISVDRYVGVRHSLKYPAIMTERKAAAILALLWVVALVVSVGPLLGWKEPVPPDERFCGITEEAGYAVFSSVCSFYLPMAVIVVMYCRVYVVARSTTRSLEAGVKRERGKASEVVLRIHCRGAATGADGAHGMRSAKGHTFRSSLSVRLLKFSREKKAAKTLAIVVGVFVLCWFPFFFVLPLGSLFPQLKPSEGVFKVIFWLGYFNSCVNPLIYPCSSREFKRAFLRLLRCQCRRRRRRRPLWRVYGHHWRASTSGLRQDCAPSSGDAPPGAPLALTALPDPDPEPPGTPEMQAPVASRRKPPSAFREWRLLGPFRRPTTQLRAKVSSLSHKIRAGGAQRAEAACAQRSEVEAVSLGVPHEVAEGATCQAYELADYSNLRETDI

O=C(O)C(=O)O.c1ccc(OCCNCC2COC(c3ccccc3)(c3ccccc3)O2)cc1 (centres undefined)
Selectivity [1]: 324 | Ki [2]: 37.2 nM | Selectivity [3]: 2 | pKb [4]: 6.16 | Selectivity [5]: 6 | Selectivity [6]: 2 | Ki [7]: 63.1 nM | Selectivity [8]: 3 | Selectivity [9]: 162 | Ki [10]: 11.5 nM

CN(CCOc1ccccc1)CC1COC(c2ccccc2)(c2ccccc2)O1.O=C(O)C(=O)O (centres undefined)
Selectivity [1]: 6 | Ki [2]: 832 nM | Selectivity [3]: 0.3 | pKb [4]: 5.06 | Selectivity [5]: < 0.3 | Selectivity [6]: 0.6 | Ki [7]: 257 nM | Selectivity [8]: < 0.9 | Selectivity [9]: 10 | Ki [10]: > 1000 nM

COc1ccccc1OCCNCC1COC(c2ccccc2)(c2ccccc2)O1.O=C(O)C(=O)O (centres undefined)
Selectivity [1]: 20 | Ki [2]: 24.5 nM | Selectivity [3]: 2 | Selectivity [5]: 7 | Selectivity [6]: 1 | Ki [7]: 45.7 nM | Selectivity [8]: 3 | Selectivity [9]: 13 | Ki [10]: 9.33 nM

C[N+](C)(CCOc1ccccc1)CC1COC(c2ccccc2)(c2ccccc2)O1.O=C([O-])C(=O)O (centres undefined)
Selectivity [1]: 4 | Ki [2]: 33.9 nM | Selectivity [3]: 0.6 | pKb [4]: < 5 | Selectivity [5]: < 0.02 | Selectivity [6]: < 0.3 | Ki [7]: 20.4 nM | Selectivity [8]: < 0.03 | Selectivity [9]: > 15 | Ki [10]: > 1000 nM
